Screens as filed in PubChem.
Sampled rows, rich in hits. Any-hit rate of the full collection: about 3.7%.
Beta2AR agonist: human beta-2 adrenergic receptor agonism by FAP. P07550. Am2.2-beta2AR cells, FAP receptor internalization, flow cytometry. response, % (no concentration beside the values). hit rate 0.43% among 340,000. AID 504454;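 active means response above a set limit, near 3 SD of response in nonfluorescent compounds, cut at about 42% in these data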
Target sequence (P07550 whole entry, looked up): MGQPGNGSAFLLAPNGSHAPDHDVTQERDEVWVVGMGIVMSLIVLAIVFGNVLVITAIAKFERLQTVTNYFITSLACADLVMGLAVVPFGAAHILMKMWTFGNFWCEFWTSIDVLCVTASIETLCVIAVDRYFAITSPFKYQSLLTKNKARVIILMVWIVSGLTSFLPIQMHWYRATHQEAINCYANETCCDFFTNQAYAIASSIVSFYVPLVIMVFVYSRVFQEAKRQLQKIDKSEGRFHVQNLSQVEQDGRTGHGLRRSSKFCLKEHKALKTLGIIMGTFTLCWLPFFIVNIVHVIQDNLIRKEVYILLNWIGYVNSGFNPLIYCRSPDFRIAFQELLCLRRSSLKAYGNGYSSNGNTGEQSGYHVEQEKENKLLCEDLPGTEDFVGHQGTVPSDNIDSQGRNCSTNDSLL
UPR CHOP act: apoptotic UPR (CHOP) activation; activation, % at 10 µM; AID 449763; CHO-CHOP luciferase reporter, luminescence; percent of tunicamycin response over DMSO baseline; hit rate 0.34% among 330,000;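 active means at 10 µM dose, activation of 40% or more, normalized to positive control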;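 further: 100% = tunicamycin at 10 µg/mL and 0% = DMSO alone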
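System: CHO-CHOP luciferase reporter cell line; amount: 500 cells/well; buffer or medium: F12 medium containing 10% fetal bovine serum; incubation: 6 h compound exposure at 37 °C after overnight seeding; measured by: luciferase luminescence after 10 min with Steady-Glo reagent; evaluation: % reporter activation, DMSO baseline versus tunicamycin full activation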
XBP1 UPR activ: activators of adaptive arm of unfolded protein response (XBP1); hit rate 0.33% among 330,000; AID 463104; CHO-XBP1 luciferase reporter, IRE1-XBP1 UPR activation, luminescence; percent of tunicamycin response, DMSO as zero; activation, % at 20 µM;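 active means versus positive control, 20 µM dose yields 30% or more activation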;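 further: 100% = tunicamycin at 10 µg/mL and 0% = DMSO only wells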
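Material: CHO-XBP1 cells stably carrying IRE1-XBP1-driven luciferase reporter / Amount: 1000 cells per well / Compound: 20 µM, 1% DMSO / Times: 6 h treatment, 37 °C / Detection: luciferase luminescence / Measure: % activation of reporter signal versus tunicamycin and DMSO controls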
Mdm2-MdmX inh: human Mdm2/MdmX binding inhibition | O15151+Q00987 | SaOS-2 split-luciferase Mdm2/MdmX complementation, luminescence | inhibition, % at 8 µM | hit rate 3% among 330,000 | AID 485346;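 active means inhibition of at least 50% at 8 µM in the primary screen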
Dynein transport: blocks dynein driven cargo transport along microtubules | 3617.4 mouse cells, GR-EGFP nuclear translocation imaging; test concentration mostly 20 µM; stimulated with dexamethasone, 1 µM; hits give low values | AID 1381 | hit rate 0.47% among 220,000 | z-score, hits read low;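 active means plate z-score of nuclear minus cytoplasmic receptor signal below a set negative limit, without overly bright fluorescence or cell loss, cut at about -3.5 in these data, passing the limit was not always enough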;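 further: z-score of nuclear minus cytoplasmic ring GR-EGFP intensity difference per well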
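Buffer or medium: Induction medium lacking tetracycline, stripped serum | Also added: Dexamethasone agonist, 1.0 µM final, for 30 min | Timing: 48 h induction, 1 h compound, 30 min dex at 37 °C | Detection: Formaldehyde fixation, Hoechst nuclear stain, 10x automated fluorescence imaging | Measure: Nuclear versus cytoplasmic GR-EGFP signal, averaged per well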
MDM2 E3 inh: Mdm2 E3 ligase (human) inhibition; cell-based MDM2 ubiquitination luciferase reporter, 2 h; 0 = plate control, 100 = twice control, blank-subtracted; signal enhancement, % at 5 µM; hit rate 0.11% among 210,000; AID 1230;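 active means signal enhancement of 30% or more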;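 further: luminescence tracks abundance of the self-degrading MDM2-luciferase fusion protein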
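Timing – 2 h compound exposure at 37 °C · Assay system – mammalian cells stably expressing self-ubiquitinating, self-degrading MDM2 E3–luciferase fusion · Amount – 2000 cells seeded into each well · Measure – % luminescence enhancement versus blank-corrected plate control mean · Measured by – SteadyLite luminescence, 15 min reagent step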
UPR XBP1 confirm: confirmation of adaptive unfolded protein response (XBP1) activators; hit rate 63% among 1,000; activation, % at 20 µM; AID 485299; shares compounds with XBP1 UPR activ; CHO-XBP1 IRE1-XBP1 luciferase reporter, luminescence;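 active means reporter signal at least 30% of the positive control's activation in two or more of four replicate wells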;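 further: plate controls were DMSO negative control for no effect and tunicamycin 10 µg/mL positive control for full effect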
An asterisk follows results filed as active; . = no result given.

SMILES	Beta2AR agonist	UPR CHOP act	XBP1 UPR activ	Mdm2-MdmX inh	Dynein transport	MDM2 E3 inh	UPR XBP1 confirm
COC(=O)c1csc2c(C(F)(F)F)cc(N3CCN(C(=O)Nc4ccccc4)CC3)nc12	9	2	4	39	0.39	3	.
Oc1ccc2ccccc2c1C=Nc1ccccc1-c1nc2ccccc2[nH]1	7	26	37*	46	-1.1	4	5
COc1ccc(OC)c2sc(NC(=O)c3ccc(Cl)s3)nc12	-11	4	97*	22	2.2	-8	26
CCOC(=O)[C@H]1[C@H]2COc3ccc(OC)cc3[C@@H]2N2C(=O)CN(C)C(=O)[C@@]12C	1	0	2	9	.	.	.
CCn1cc(C(=O)NC2CCCCCC2)c(=O)c2ccc(C)nc21	-3	-1	-2	20	.	.	.
CCN(/C(N)=N/c1nc(C)cc(C)n1)c1ccccc1	9	3	-2	12	.	.	.
O=C(Nc1ccc(-n2nncc2-c2ccco2)cc1)c1cc2ccccc2oc1=O	4	6	67*	29	-1.2	2	1
CCOC(=O)/C=c1\s/c(=C\c2ccc(C)cc2)c(=O)n1CC(=O)NCc1ccco1	1	0	55*	30	-0.98	-22	1
O=[N+]([O-])c1ccc(N/N=C/c2ccc(OCc3cccc4ccccc34)cc2)nc1	7	36	74*	29	-0.12	-12	34*
CN(c1ccccc1)S(=O)(=O)c1ccc(Cl)c(C(=O)OCC(=O)c2c(N)n(C)c(=O)n(C)c2=O)c1	18	.	.	.	.	.	.
O=C(N/N=C/c1ccc(Cl)cc1)c1sccc1OCc1ccc(F)cc1	55*	3	50*	44	.	-6	55*
CCOC(=O)c1sc(NC(=O)CN2C(=O)NC3(CCC(C)CC3)C2=O)c(C(=O)OCC)c1C (stereo unspecified)	0	12	31*	29	.	.	24
CCCCCCc1cc2cc(C(=O)NCc3ccccc3)c(=N)oc2cc1O	-22	9	11	14	-1.1	5	.
CCCCCC1CCC(c2ccc(/C(N)=N/O)cc2)CC1 (stereo unspecified)	10	2	32*	25	0.58	-14	3
Cc1cccc(C(=O)Oc2cccc3c(O)cccc23)c1	0	5	11	29	.	.	.
CCOC(=O)c1[nH]c(C)c(C(=O)OCC(=O)Nc2sc3c(c2C#N)CCCCC3)c1C	-7	6	63*	43	0.39	-16	22
Cc1ccc(/C=C/C(=O)c2cc(Br)ccc2OC(=O)c2ccco2)cc1	3	3	54*	39	-2.6	-3	108*
COc1ccccc1C(=O)Nc1ccc(S(=O)(=O)N2CCC(C)CC2)cc1	2	3	-2	12	.	.	.
CC1=C(C(=O)OCc2ccccc2)C(c2ccc([N+](=O)[O-])cc2)NC(=O)N1CCCC(=O)O (stereo unspecified)	2	1	53*	20	.	.	-1
O=C(COC(=O)c1cccc(S(=O)(=O)Nc2ccc(F)cc2)c1)NCCN1C(=O)CSC1=O	17	1	-3	5	.	.	.
COC(=O)C1C(O)=C(C=Nc2cccc3ccccc23)C(=O)CC1(C)C (stereo unspecified)	-3	9	121*	18	-0.27	1	110*
COc1ccc2c(c1)C(C)=CC(C)(C)N2S(=O)(=O)c1ccc(Br)cc1	14	.	.	.	-0.46	-6	.
Cc1cc(N2C(=O)C(=O)/C(=C(/O)c3ccc(F)cc3)C2c2ccc(Cl)cc2)no1 (stereo unspecified)	1	-1	33*	-8	-0.21	-10	2
CCC(C)n1c(NC(=O)c2ccccc2)c(C#N)c2nc3ccccc3nc21 (stereo unspecified)	-33	-2	63*	42	-0.74	.	0
CC(C)C[C@H](NC(=O)c1[nH]cnc1C(=O)N[C@@H](Cc1ccccc1)C(=O)OCc1ccccc1)C(=O)OCc1ccccc1	-1	0	0	25	.	.	.
SMILES	Beta2AR agonist	UPR CHOP act	XBP1 UPR activ	Mdm2-MdmX inh	Dynein transport	MDM2 E3 inh	UPR XBP1 confirm
c1ccc(COCCC2CO2)cc1 (stereo unspecified)	.	-1	-1	-16	.	.	.
C[C@@H]1C[C@H]2[C@@H]3CCC4=CC(=O)C=C[C@]4(C)[C@@]3(Cl)[C@@H](O)C[C@]2(C)[C@@]1(OC(=O)c1ccco1)C(=O)CCl	20	6	79*	37	.	.	58*
CCC(=O)Nc1ccc(NC(=O)CSc2nc3cc4c(cc3cc2C)CCC4)cc1	-8	1	50*	13	0.38	-3	40*
CCOc1ccccc1NC(=O)Cn1c(=O)n(-c2ccccc2)c(=O)c2oc3ccccc3c21	-1	2	65*	17	0.2	-11	94*
c1ccc(-c2nc(NCc3cccnc3)c3ccccc3n2)cc1	-19	0	1	33	-0.069	-2	.
O/N=C(\c1ccccc1)c1nccc2ccccc12	8	3	-3	13	.	.	.
C#CCOCCOCCOCCNc1nc(N2CCN(C(=O)CCCCCCCCCCNC(=O)Cn3cc(C[C@@H](C)O)nn3)CC2)nc(N2CCN(C(=O)CCCCCCCCCCNC(=O)Cn3cc(C[C@@H](C)O)nn3)CC2)n1	15	1	-3	16	.	.	.
CCN(CC)C(=O)c1ccc(Oc2ccc([N+](=O)[O-])cc2Cl)cc1	1	1	-4	21	0.23	-49	.
CS(=O)(=O)N1CCN(c2ccccc2NC(=O)c2ccc(-c3ccc(Cl)cc3Cl)o2)CC1	-5	-1	0	21	-0.63	12	.
CCOc1ccc(CNC(=O)Cn2nc(C)c3c(C)n(-c4ccc(C)cc4)nc3c2=O)cc1	-2	1	-1	25	.	.	.
Oc1ccc(-c2nc3ccc4ccccc4c3c3c2CCC3)cc1O	7	33	31*	8	-0.088	-9	51*
O=C(CSc1ccc2nnc(-c3ccc(Cl)cc3)n2n1)N1CCc2ccccc21	2	29	30*	26	0.62	-11	-2
CC1CCCCN1C(=O)CN1CCN(S(=O)(=O)c2ccc(Br)cc2Cl)CC1 (stereo unspecified)	-3	-1	-3	-19	.	.	.
O=C(CN(C(=O)CNC(=O)c1cccs1)c1ccc(F)cc1)NC1CCCCC1	7	2	-7	-10	.	.	.
c1ccc(-c2nc3nc4ccccc4nc3n2Cc2ccco2)cc1	-12	2	2	-37	-0.85	.	.
CC(C)CCOc1ccc(-c2c(=O)n(OCc3ccc([N+](=O)[O-])cc3)c3ccccc3[n+]2[O-])cc1	-1	16	41*	37	-0.37	-10	6
